ChEMBL document CHEMBL1240422, “Design, synthesis and biological evaluation of 3,5-diaryl-isoxazoline/isoxazole-pyrrolobenzodiazepine conjugates as potential anticancer agents” (2010)
Active and inactive are the calls of the source. No cut-off for these calls is given here.

How the values were obtained:
SK-MEL-28 = assay: Anticancer activity against human SK-MEL-28 cells after 48 hrs by SRB assay; type: functional; conditions: SK-MEL-28, 48 h
K562 = assay: Anticancer activity against human K562 cells after 48 hrs by SRB assay; type: functional; conditions: K562, 48 h
EKVX = assay: Anticancer activity against human EKVX cells after 48 hrs by SRB assay; type: functional
RXF 393 = assay: Anticancer activity against human […] cells after 48 hrs by SRB assay; type: functional; conditions: RXF 393, 48 h
COLO 205 = assay: Anticancer activity against human COLO205 cells after 48 hrs by SRB assay; type: functional; conditions: COLO 205, 48 h
How it was run: (§1)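 Grown in RPMI 1640 with 10% FBS and 2 mM L-glutamine at 37 °C, 5% CO2. Seeded at densities set by doubling time, then preincubated 24 h. Continuous 48 h drug exposure at four concentrations (0.1, 1, 10, 100), triplicate wells. Fixed with cold TCA (final 10%) at 4 °C, 60 min. Stained with 0.4% SRB in 1% acetic acid, eluted with 10 mM Tris base, read at 540/690 nm. Percent growth versus control wells.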

SK-OV-3 = assay: Anticancer activity against human SKOV3 cells after 48 hrs by SRB assay; type: functional; conditions: SK-OV-3, 48 h
NCI-H460 = assay: Anticancer activity against human NCI-H460 cells after 48 hrs by SRB assay; type: functional; conditions: NCI-H460, 48 h
U-251 = assay: Anticancer activity against human U251 cells after 48 hrs by SRB assay; type: functional; conditions: U-251, 48 h
SF-268 = assay: Anticancer activity against human SF268 cells after 48 hrs by SRB assay; type: functional; conditions: SF-268, 48 h
SK-MEL-2 = assay: Anticancer activity against human SK-MEL-2 cells after 48 hrs by SRB assay; type: functional; conditions: SK-MEL-2, 48 h
CAKI-1 = assay: Anticancer activity against human Caki1 cells after 48 hrs by SRB assay; type: functional; conditions: CAKI-1, 48 h
MDA-MB-468 = assay: Anticancer activity against human MDA-MB-468 cells after 48 hrs by SRB assay; type: functional; conditions: MDA-MB-468, 48 h
HCT-116 = assay: Anticancer activity against human HCT116 cells after 48 hrs by SRB assay; type: functional; conditions: HCT-116, 48 h
[1] = Anticancer activity against human Hs 578T cells after 48 hrs by SRB assay; type: functional
MCF7 = assay: Anticancer activity against human MCF7 cells after 48 hrs by SRB assay; type: functional; conditions: MCF7, 48 h; how it was run: as §1
HOP-92 = assay: Anticancer activity against human HOP92 cells after 48 hrs by SRB assay; type: functional; conditions: HOP-92, 48 h
A-375 [2] = assay: Cell cycle arrest in human A375 cells assessed as accumulation at S phase at 4 uM after 24 hrs using propidium iodide staining by FACS; type: functional
How it was run: (§2)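 Treated A375 cells (24 h) were harvested with trypsin-EDTA and fixed in ice-cold 70% ethanol (4 °C, 30 min). After a PBS wash, they were incubated with 1 mg/mL RNase A (37 °C, 30 min) and stained with propidium iodide solution containing trisodium citrate and Triton X-100. DNA content was measured by flow cytometry on 20,000 events. Controls were DMSO-treated.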

SW-620 = assay: Anticancer activity against human SW620 cells after 48 hrs by SRB assay; type: functional; conditions: SW-620, 48 h
NCI-H322M = assay: Anticancer activity against human NCI-H322M cells after 48 hrs by SRB assay; type: functional
A549 = assay: Anticancer activity against human A549 cells after 48 hrs by SRB assay; type: functional; conditions: A549, 48 h; how it was run: as §1
SK-MEL-5 = assay: Anticancer activity against human SK-MEL-5 cells after 48 hrs by SRB assay; type: functional; conditions: SK-MEL-5, 48 h
MOLT-4 = assay: Anticancer activity against human MOLT4 cells after 48 hrs by SRB assay; type: functional; conditions: MOLT-4, 48 h
UACC-257 = assay: Anticancer activity against human UACC257 cells after 48 hrs by SRB assay; type: functional; conditions: UACC-257, 48 h
DU-145 = assay: Anticancer activity against human DU145 cells after 48 hrs by SRB assay; type: functional; conditions: DU-145, 48 h
LOX IMVI = assay: Anticancer activity against human LOXIMVI cells after 48 hrs by SRB assay; type: functional
HCT-15 = assay: Anticancer activity against human HCT15 cells after 48 hrs by SRB assay; type: functional; conditions: HCT-15, 48 h
OVCAR-5 = assay: Anticancer activity against human OVCAR5 cells after 48 hrs by SRB assay; type: functional; conditions: OVCAR-5, 48 h
MDA-MB-231 = assay: Anticancer activity against human MDA-MB-231 cells after 48 hrs by SRB assay; type: functional; conditions: MDA-MB-231, 48 h
A-375 [3] = assay: Cell cycle arrest in human A375 cells assessed as accumulation at G0/G1 phase at 4 uM after 24 hrs using propidium iodide staining by FACS; type: functional; how it was run: as §2
A498 = assay: Anticancer activity against human A498 cells after 48 hrs by SRB assay; type: functional; conditions: A498, 48 h
786-0 = assay: Anticancer activity against human 786-0 cells after 48 hrs by SRB assay; type: functional; conditions: 786-0, 48 h
BT-549 = assay: Anticancer activity against human BT549 cells after 48 hrs by SRB assay; type: functional; conditions: BT-549, 48 h
RPMI-8226 = assay: Anticancer activity against human RPMI8226 cells after 48 hrs by SRB assay; type: functional; conditions: RPMI-8226, 48 h
NCI-H23 = assay: Anticancer activity against human NCI-H23 cells after 48 hrs by SRB assay; type: functional; conditions: NCI-H23, 48 h
CCRF-CEM = assay: Anticancer activity against human CCRF-CEM cells after 48 hrs by SRB assay; type: functional
PC-3 = assay: Anticancer activity against human PC3 cells after 48 hrs by SRB assay; type: functional; conditions: PC-3, 48 h; how it was run: as §1
KM12 = assay: Anticancer activity against human KM12 cells after 48 hrs by SRB assay; type: functional; conditions: KM12, 48 h
HOP-62 = assay: Anticancer activity against human HOP62 cells after 48 hrs by SRB assay; type: functional; conditions: HOP-62, 48 h; how it was run: as §1
ACHN = assay: Anticancer activity against human ACHN cells after 48 hrs by SRB assay; type: functional
TK-10 = assay: Anticancer activity against human TK10 cells after 48 hrs by SRB assay; type: functional; conditions: TK-10, 48 h
M14 = assay: Anticancer activity against human M14 cells after 48 hrs by SRB assay; type: functional; conditions: M14, 48 h
A-375 [4] = assay: Induction of apoptosis in human A375 cells assessed as caspase3 activation at 4 uM after 24 hrs by fluorimetry; type: functional, cell-based
How it was run: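 Caspase-3 activity was measured by a fluorometric assay on lysates of treated and untreated A375 cells.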

SNB-19 = assay: Anticancer activity against human SNB19 cells after 48 hrs by SRB assay; type: functional; conditions: SNB-19, 48 h
HL-60(TB) = assay: Anticancer activity against human HL-60(TB) cells after 48 hrs by SRB assay; type: functional; conditions: HL-60, 48 h

COc1ccc(C2=NOC(c3cc(OC)c(OC)c(OC)c3)C2)cc1OCCCCOc1cc2c(cc1OC)C(=O)N1CCC[C@H]1C=N2 (some centres undefined)
GI50 (SK-MEL-28): 200 nM
GI50 (K562): 120 nM
GI50 (EKVX): 460 nM
GI50 (RXF 393): 210 nM
GI50 (COLO 205): 210 nM
GI50 (SK-OV-3): 470 nM
GI50 (NCI-H460): 210 nM
GI50 (U-251): 300 nM
GI50 (SF-268): 340 nM
GI50 (SK-MEL-2): 230 nM
GI50 (CAKI-1): 250 nM
GI50 (MDA-MB-468): 220 nM
GI50 (HCT-116): 180 nM
GI50 [1]: 160 nM
GI50 (MCF7): 200 nM
GI50 (HOP-92): 310 nM
Activity (A-375 [2]): 3.52%
GI50 (SW-620): 230 nM
GI50 (NCI-H322M): 340 nM
GI50 (A549): 260 nM
GI50 (SK-MEL-5): 160 nM
GI50 (MOLT-4): 200 nM
GI50 (UACC-257): 270 nM
GI50 (DU-145): 580 nM
GI50 (LOX IMVI): 220 nM
GI50 (HCT-15): 180 nM
GI50 (OVCAR-5): 420 nM
GI50 (MDA-MB-231): 190 nM
Activity (A-375 [3]): 95.2%
GI50 (A498): 180 nM
GI50 (786-0): 280 nM
GI50 (BT-549): 90 nM
GI50 (RPMI-8226): 240 nM
GI50 (NCI-H23): 270 nM
GI50 (CCRF-CEM): 160 nM
GI50 (PC-3): 2480 nM
GI50 (KM12): 220 nM
GI50 (HOP-62): 270 nM
GI50 (ACHN): 280 nM
GI50 (TK-10): 280 nM
GI50 (M14): 180 nM
Activity (A-375 [4]): Active
GI50 (SNB-19): 340 nM
GI50 (HL-60(TB)): 180 nM
